From ChEMBL document CHEMBL4052792, “3-Hydroxykynurenine, a Tryptophan Metabolite Generated during the Infection, Is Active Against Trypanosoma cruzi” (ACS Med Chem Lett, 2017)
Activity calls are given as the source filed them. The rule behind the calls is not given here.

Assays:
Trypanosoma cruzi [1] = test: (§1) Trypanocidal activity against Trypanosoma cruzi Tulahuen amastigotes infected in BALB/C mouse bone marrow derived macrophages assessed as endocytic index at 20 uM treated for 24 hrs followed by compound washout measured after 48 hrs by immunofluorescence assay (reference value: 213.66 +/- 58.79); format: functional
Trypanosoma cruzi [2] = test: as §1, with “parasite infected macrophages” for “endocytic index”, “1200” for “20”, “26.84” for “213.66”, “7.81%)” for “58.79)”; format: functional
Trypanosoma cruzi [3] = test: Induction of mitochondrial membrane depolarization in Trypanosoma cruzi Tulahuen trypomastigotes at 8000 uM after 24 hrs by Rh123/propidium iodide staining-based flow cytometric analysis (reference value: 3.25 +/- 1.66%); format: functional
Summary of the method: (§2)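 Trypomastigotes were treated with 3-HK for 24 h at 37 °C, then incubated with PI plus Rh123. Rh123 fluorescence was read by flow cytometry in PI-negative (live) parasites. The depolarized fraction was taken as the low-fluorescence M2 population. Index of variation = (treated median − control median)/control median. Three experiments were run.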

Enterococcus faecalis = test: Antimicrobial activity against vancomycin-resistant Enterococcus faecalis NCTC12201 after 8 hrs; format: functional; details: NCTC12201, 8 h
Trypanosoma cruzi [4] = test: Induction of mitochondrial membrane potential in Trypanosoma cruzi Tulahuen trypomastigotes at 10 mM after 24 hrs by Rh123/PI staining-based flow cytometric analysis (reference value: 3.25 +/- 1.66%); format: functional; summary of the method: as §2
PBMC [5] = test: Cytotoxicity against human PBMC assessed as reduction in cell viability at 0.2 to 2000 uM after 24 hrs by trypan blue exclusion assay; format: cell-based
Summary of the method: (§3)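 Mammalian cells (human PBMC, Swan 71, Jurkat; bone marrow-derived macrophages; J774) were exposed to 3-HK at 0.2 to 2000 μM for 24 h. Viability was then scored by trypan blue exclusion.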

Trypanosoma cruzi [6] = test: Induction of mitochondrial membrane depolarization in Trypanosoma cruzi Tulahuen trypomastigotes at 2000 uM after 24 hrs by Rh123/propidium iodide staining-based flow cytometric analysis (reference value: 3.25 +/- 1.66%); format: functional; summary of the method: as §2
Trypanosoma cruzi [7] = test: Trypanostatic activity against Trypanosoma cruzi Tulahuen amastigotes infected in BALB/C mouse bone marrow derived macrophages assessed as formation of low electrodense structures in parasite cytoplasm at 20 uM after 24 hrs by transmission electron microscopic analysis; format: functional
Summary of the method: (§4)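 Bone marrow-derived macrophages were infected for 24 h, then exposed to 20 μM for 24 h or left untreated. Intracellular amastigote ultrastructure was examined by transmission electron microscopy, covering mitochondrion, nucleus, kinetoplast, flagellum, flagellar pocket, subpellicular microtubules and cytoplasmic structures.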

[8] = Induction of apoptosis in BALB/C mouse BMDM assessed as cells with hypodiploid DNA content at 10000 uM after 24 hrs by FITC/propidium iodide staining based flow cytometric analysis (reference value: 29.9%); format: functional
[9] = Cytotoxicity against BALB/C mouse BMDM assessed as reduction in cell viability at 0.2 to 2000 uM after 24 hrs by trypan blue exclusion assay; format: cell-based; summary of the method: as §3
Jurkat = test: Cytotoxicity against human Jurkat cells assessed as reduction in cell viability at 1200 to 2000 uM after 48 hrs by trypan blue exclusion assay; format: cell-based
Summary of the method: (§5)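 Human PBMC and Jurkat cells were treated for 48 h with a range of 3-HK concentrations or left untreated. Viable cells were counted under light microscopy by trypan blue exclusion. Data are means ± SD of four independent experiments.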

Trypanosoma cruzi [10] = test: Trypanocidal activity against Trypanosoma cruzi Tulahuen trypomastigotes assessed as increase in parasite death up to 72 hrs by trypan blue assay; format: functional
Summary of the method: (§6)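 Bloodstream trypomastigotes were incubated at 37 °C in culture medium alone or with increasing doses for 24, 48 and 72 h. Parasite death was scored as percentage by trypan blue exclusion. Results are means ± SD of three independent experiments.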

[11] = Induction of apoptosis in BALB/C mouse BMDM assessed as cells with hypodiploid DNA content at 2 uM after 24 hrs by FITC/propidium iodide staining based flow cytometric analysis (reference value: 29.9%); format: functional
Trypanosoma cruzi [12] = test: Trypanostatic activity against Trypanosoma cruzi Tulahuen amastigotes infected in BALB/C mouse bone marrow derived macrophages assessed as swollen mitochondrion at 20 uM after 24 hrs by transmission electron microscopic analysis; format: functional; summary of the method: as §4
Trypanosoma cruzi [13] = test: Reduction of mitochondrial membrane potential in Trypanosoma cruzi Tulahuen trypomastigotes after 24 hrs by Rh123/PI staining-based flow cytometric analysis; format: functional; summary of the method: as §2
Trypanosoma cruzi [14] = test: Trypanocidal activity against Trypanosoma cruzi Tulahuen amastigotes infected in BALB/C mouse bone marrow derived macrophages assessed as endocytic index at 400 uM treated for 24 hrs followed by compound washout measured after 48 hrs by immunofluorescence assay (reference value: 213.66 +/- 58.79); format: functional
Trypanosoma cruzi [15] = test: Trypanostatic activity against Trypanosoma cruzi Tulahuen amastigotes infected in BALB/C mouse bone marrow derived macrophages assessed as kinetoplast structure disorganization at 20 uM after 24 hrs by transmission electron microscopic analysis; format: functional; summary of the method: as §4
[16] = Induction of apoptosis in BALB/C mouse BMDM assessed as cells with hypodiploid DNA content at 20 uM after 24 hrs by FITC/propidium iodide staining based flow cytometric analysis (reference value: 29.9%); format: functional
Trypanosoma cruzi [17] = test: Trypanocidal activity against Trypanosoma cruzi Tulahuen trypomastigotes infected in BALB/C mouse bone marrow derived macrophages assessed as induction of cell lysis at trypomastigote stage after 24 hrs
PBMC [18] = test: Cytotoxicity against human PBMC assessed as reduction in cell viability at 1200 to 2000 uM after 48 hrs by trypan blue exclusion assay; format: cell-based; summary of the method: as §5
Trypanosoma cruzi [19] = test: Trypanocidal activity against Trypanosoma cruzi Tulahuen trypomastigotes assessed as reduction in parasites after 24 to 48 hrs by trypan blue assay; format: functional; summary of the method: as §6
Trypanosoma cruzi [20] = test: as §1, with “parasite infected macrophages” for “endocytic index”, “0.2” for “20”, “26.84” for “213.66”, “7.81%)” for “58.79)”; format: functional
Trypanosoma cruzi [21] = test: as §1, with “parasite infected macrophages” for “endocytic index”, “2” for “20”, “26.84” for “213.66”, “7.81%)” for “58.79)”; format: functional
[22] = Induction of apoptosis in BALB/C mouse BMDM assessed as cells with hypodiploid DNA content at 4000 uM after 24 hrs by FITC/propidium iodide staining based flow cytometric analysis (reference value: 29.9%); format: functional
Trypanosoma cruzi [23] = test: Trypanocidal activity against Trypanosoma cruzi Tulahuen trypomastigotes in culture medium after 48 hrs by trypan blue assay
Trypanosoma cruzi [24] = test: Trypanocidal activity against Trypanosoma cruzi Tulahuen amastigotes infected in BALB/C mouse bone marrow derived macrophages assessed as endocytic index at 200 uM treated for 24 hrs followed by compound washout measured after 48 hrs by immunofluorescence assay (reference value: 213.66 +/- 58.79); format: functional
Trypanosoma cruzi [25] = test: Trypanocidal activity against Trypanosoma cruzi Tulahuen amastigotes infected in BALB/C mouse bone marrow derived macrophages assessed as reduction intracellular parasite growth after 24 hrs by immunofluorescence assay; format: functional, cell-based
Summary of the method: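 Macrophages were infected with trypomastigotes and treated with 3-HK for 24 h. Immunofluorescence counts were made at 72 h post-infection. Intracellular parasites per 200 cells were expressed relative to medium-treated cultures, and infected cells were counted among 200 macrophages. Data are means ± SD of four independent experiments.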

[26] = Induction of apoptosis in BALB/C mouse BMDM assessed as cells with hypodiploid DNA content at 8000 uM after 24 hrs by FITC/propidium iodide staining based flow cytometric analysis (reference value: 29.9%); format: functional

Nc1c(O)cccc1C(=O)C[C@H](N)C(=O)O
Activity (Trypanosoma cruzi [1]): 51.74 | Activity (Trypanosoma cruzi [2]): 14.83% | Activity (Trypanosoma cruzi [3]): 40.7% | IC50 (Enterococcus faecalis): 30 to 137 µM | Activity (Trypanosoma cruzi [4]): 40% | Activity (PBMC [5]): Non-Toxic | Activity (Trypanosoma cruzi [6]): 12.1% | Activity (Trypanosoma cruzi [7]): Active | Activity [8]: 29.5% | Activity [9]: Non-Toxic | Activity (Jurkat): Toxic | Activity (Trypanosoma cruzi [10]): Dose-dependent effect | Activity [11]: 28.2% | Activity (Trypanosoma cruzi [12]): Active | Activity (Trypanosoma cruzi [13]): Dose-dependent effect | Activity (Trypanosoma cruzi [14]): 89.81 | Activity (Trypanosoma cruzi [15]): Active | Activity [16]: 25.9% | IC50 (Trypanosoma cruzi [17]): 1200 µM | Activity (PBMC [18]): Toxic | IC50 (Trypanosoma cruzi [19]): 200 to 1200 µM | Activity (Trypanosoma cruzi [20]): 10.85% | Activity (Trypanosoma cruzi [21]): 12.4% | Activity [22]: 30.9% | IC50 (Trypanosoma cruzi [23]): 200 µM | Activity (Trypanosoma cruzi [24]): 51.43 | IC50 (Trypanosoma cruzi [25]): 0.2 µM | Activity [26]: 29.9%
